# From PubChem
# A selection: hits, their analogues and other compounds. The true share with any hit is near 2.1%.
# bCat nuc transl: beta-catenin nuclear translocation modulation; AID 1665; nuclear translocation activity, % at 5 µM; hit rate 0.3% among 190,000; HeLa beta-catenin nuclear translocation, immunofluorescence imaging;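 active = nuclear translocation activity above 50% at 5 µM, with a well cell count of 50 or more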;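 note: per-cell ratio of nuclear to cytoplasmic median beta-catenin stain intensity; plate controls were DMSO negative control for no effect and GSK-3 inhibitor IX positive control for full effect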
#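 Signal – beta-catenin immunofluorescence imaging with DAPI · Test system – human HeLa cell line · Dosing – 5 µM primary single dose, 0.1% DMSO, 0.02–20 µM confirmation series · Measure – % activation, nuclear-to-cytoplasmic median beta-catenin signal ratio per cell · Incubation – 24 h compound exposure at 37°C, 5% CO2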
# MT stabilize HCS: microtubule stabilizers in HeLa cells; HeLa tubulin immunostaining HCS, 24 h; share of cells brighter than vehicle mean+2SD; % tubulin-high responders, % at 10 µM; AID 2205; hit rate 0.83% among 200,000;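 active = plate Z-score above 3 for both tubulin-high and condensed-nucleus cell shares, with cell loss under 80%, at 10 µM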;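 note: anti alpha tubulin signal scored within the nucleus-defined area of each cell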
# Arbovirus anti: antivirals against arbovirus infection | arbovirus infection cell-based antiviral screen | inhibition, % at 10 µM | hit rate 0.37% among 200,000 | AID 1251; in the data active = inhibition above about 30%
# ABCG2 block: blocks JC-1 efflux by human ABCG2 transporter. Q9UNQ0. IgMXP3 cells, flow cytometry. inhibition, % at 6.6 µM. hit rate 0.1% among 190,000;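 active = inhibition above 80%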;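 note: 0% = DMSO and 100% = nicardipine control wells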
# Target sequence (Q9UNQ0 whole entry, looked up): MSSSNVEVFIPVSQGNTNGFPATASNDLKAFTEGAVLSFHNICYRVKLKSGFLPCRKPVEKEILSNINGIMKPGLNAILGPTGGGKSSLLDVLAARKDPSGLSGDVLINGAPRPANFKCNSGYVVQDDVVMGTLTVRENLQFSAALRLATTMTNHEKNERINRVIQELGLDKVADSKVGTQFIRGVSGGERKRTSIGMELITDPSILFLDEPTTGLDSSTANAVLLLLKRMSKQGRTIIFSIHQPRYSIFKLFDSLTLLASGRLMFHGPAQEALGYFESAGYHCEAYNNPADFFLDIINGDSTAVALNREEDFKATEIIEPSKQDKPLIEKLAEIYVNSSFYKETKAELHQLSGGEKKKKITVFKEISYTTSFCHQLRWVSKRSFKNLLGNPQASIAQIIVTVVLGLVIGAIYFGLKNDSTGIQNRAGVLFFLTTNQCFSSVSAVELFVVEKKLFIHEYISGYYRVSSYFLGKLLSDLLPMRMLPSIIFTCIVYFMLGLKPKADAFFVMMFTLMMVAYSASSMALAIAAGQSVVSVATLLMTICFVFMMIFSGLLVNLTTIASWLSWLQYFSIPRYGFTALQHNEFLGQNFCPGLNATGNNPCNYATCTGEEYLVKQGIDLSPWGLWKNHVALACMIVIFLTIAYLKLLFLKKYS
#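 Times: 10 min at 25 °C | Test system: Two drug-resistant human cell lines, ABCG2 and ABCB1 | Quantity: 3 million cells/mL final, two lines in 1:1 ratio | Signal: Flow cytometry, 530 nm JC-1 signal | Dosing: Compound at 6.6 µM | Controls: Nicardipine and DMSO wells | Reagent: JC-1 as fluorescent efflux pump substrate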
# Autophagy HCS: alters autophagy in cells. MEF GFP-LC3 puncta imaging; test concentration mostly 10 µM. hit rate 0.98% among 190,000. calls only at 10 µM (by protocol);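 active = percentage of spot-positive cells more than 3 SD above its plate mean, without a fluorescence outlier flag or 80% toxicity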;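 note: spot-positive cell cutoff set from DMSO-treated cells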
# ABCB1 inh: human ABCB1 inhibition, ABCG2 as counter-screen | P08183 | CCRF-Adr cells, JC-1 efflux, flow cytometry | inhibition, % at 6.6 µM | hit rate 0.067% among 190,000; in the data active = inhibition above about 40%;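 note: 0% = vehicle and 100% = reference inhibitor; higher value means more JC-1 retained so stronger ABCB1 efflux block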
# Numbers without * were called inactive; i = inactive; / = not tested or not shown; + = active, no number.
SMILES,bCat nuc transl,MT stabilize HCS,Arbovirus anti,ABCG2 block,Autophagy HCS,ABCB1 inh
CCOc1ccc(-n2c(=S)sc3c(=O)[nH]c(SCC(=O)C(C)(C)C)nc32)cc1,-0.9,3.5,32.9*,1.1,i,0.0
O=C(Nc1cccnc1)c1ccc(COc2ccccc2Br)o1,/,25.6*,-42.1,3.5,+,0.6
C#CCNC(=O)C1=C[C@H](c2cn(C(C)=O)c3ccccc23)C[C@H](OCc2ccc(CO)cc2)O1,-1.0,4.1,30.8*,0.7,i,0.9
Cc1ccccc1-n1cnc2cc(NCc3cccs3)ccc21,15.3,27.4*,-12.6,5.1,i,1.1
O=C1S/C(=C/c2ccccc2)C(=O)N1CC(O)Cn1c2ccccc2c2ccccc21 (stereo not given),-2.2,2.8,4.5,1.9,i,1.2
CCc1ccc(OCC(=O)N(C)C)c(Br)c1,0.9,4.4,-1.0,0.5,+,0.0
O=C(CN1CCCC1)Nc1ccc(-c2nc3cc(NC(=O)CN4CCCC4)ccc3o2)cc1,/,2.4,-28.1,0.7,+,0.0
CN(C)CCN1C(=O)C(O)=C(C(=O)c2cc3ccccc3o2)C1c1ccc(N(C)C)cc1 (stereo not given),2.0,6.2,3.2,-3.3,/,-2.6
Cc1cc(=S)c2ccccc2[nH]1,-0.5,/,/,/,/,/
Cc1cnc(C(=O)Nc2ccc(F)cc2)cn1,/,2.3,-0.9,4.3,i,0.6
CC(C)S(=O)(=O)C1=NSC2=NC(=O)/C(=C\c3ccc(-c4cccc(C(=O)O)c4)o3)C(=N)N21,1.2,5.2,30.5*,-2.2,i,-0.6
Cc1sc(/N=C/c2c(O)ccc3ccccc23)c(C#N)c1C,-16.0,1.9,7.4,1.8,+,0.2
COC(=O)CSc1nnc(CNC(=O)c2ccc(OC)cc2OC)n1C,-4.0,4.0,4.1,0.9,i,0.1
CCOc1cccc(OCCOCCn2cnc3ccccc3c2=O)c1,/,1.5,9.2,5.2,i,1.1
Cc1ccc(C)c(N2CCN(C(=O)C3CCN(c4nnc(N5CCCC5=O)s4)CC3)CC2)c1,-0.2,3.1,/,/,i,/
CC(=O)N1c2ccc(Cl)cc2C2C=CCC2C1c1cccc2ccccc12 (stereo not given),81.9*,12.2*,-17.6,0.3,i,0.5
O=C(CSc1nnnn1-c1ccc2c(c1)OCO2)NCc1ccccc1,/,42.4*,-21.8,8.3,i,0.5
Cc1cccc(N2CCN(CC(O)COc3ccccc3Cl)CC2)c1 (stereo not given),-0.9,/,/,/,/,/
CCOC(=O)c1c(-c2ccccc2)csc1NC(=O)CSc1ccccc1,-0.2,1.9,12.5,9.4,i,1.4
COc1ccc(C(CNc2ccc(S(=O)(=O)N3CCCC3)cc2[N+](=O)[O-])N2CCCC2)cc1 (stereo not given),0.0,3.6,-11.4,2.2,+,0.7
CCC(C)(C)n1nnnc1C(C(C)C)N1CCN(C)CC1 (stereo not given),-5.3,4.2,1.0,-0.1,i,0.0
Cc1nnn(C23CC4CC(CC(C(=O)NN)(C4)C2)C3)n1,/,3.3,5.8,3.7,i,0.7
COc1ccc(Nc2ccc(S(=O)(=O)N3CCCCC3)cc2[N+](=O)[O-])cc1,-3.8,8.4,11.0,34.6,i,1.9
COc1ccc(C(=O)Nc2sc3c(c2C(=O)O)CC(C)(C)OC3)cc1,6.2,2.7,34.2*,4.4,i,-0.5
CCOc1cc(C)c(Cl)cc1S(=O)(=O)n1cnc2ccccc21,/,4.1,9.1,5.8,i,0.2
SMILES,bCat nuc transl,MT stabilize HCS,Arbovirus anti,ABCG2 block,Autophagy HCS,ABCB1 inh
O=C(c1ccc2nc[nH]c2c1)N1CCc2ccccc2C1,-2.7,3.0,-1.3,3.5,i,0.9
Oc1ccc(Cl)cc1-c1cc(-c2ccccc2)n[nH]1,3.2,1.9,32.8*,-1.5,/,-0.9
CCOc1ccc(-c2nnn(CC(=O)c3cc(OC)ccc3OC)n2)cc1,0.9,50.2*,-14.0,0.3,i,-0.1
Cc1oc2c(c1C(=O)NC(Cc1c[nH]c3ccccc13)C(=O)O)CCCC2 (stereo not given),1.5,2.9,3.7,-0.8,i,-0.2
COc1cc2c3nnc(-c4ccc(F)cc4)c-3cn(Cc3cccc(F)c3)c2cc1OC,-1.6,2.6,-7.0,-0.6,+,-0.1
Cc1cccc(N/C=C/c2onc(C)c2[N+](=O)[O-])c1,-4.0,1.9,-0.4,4.0,+,-0.1
C=C1C(=O)[C@@]23[C@H](O)C[C@@H]4C(C)(C)CC[C@H](O)[C@@]4(C)[C@@H]2CC[C@@H]1[C@H]3O,/,25.5*,-37.3,-1.4,i,-0.5
CCOC(=O)c1ccc(NC(=O)Nc2ccc3c4c(cccc24)C(=O)N3CC)cc1,-3.5,3.8,-5.1,-2.1,+,-0.8
O=C(/C=C/c1cn(-c2ccccc2)nc1-c1cccnc1)c1ccco1,7.5,12.0*,-30.2,19.7,i,12.2
Cc1ccc(O)c(C(=O)c2cc(C#N)c3nc4ccccc4n3c2)c1,0.3,2.7,3.3,10.3,i,-0.1
CCSC1=NCCN1S(=O)(=O)c1ccc(Cl)cc1,0.8,1.5,-5.3,-0.1,i,0.0
O=C(O)c1cc(-c2ccc(/C=C3\NC(=O)N(c4ccc(Cl)cc4)C3=O)o2)ccc1Cl,-4.4,4.4,58.1*,-7.8,i,-1.7
COc1cccc(C2NC(=S)NC(C)=C2C(=O)c2ccccc2)c1OC (stereo not given),132.0*,23.7*,-7.8,0.8,i,0.3
O=C(NCc1ccncc1)C1CCN(S(=O)(=O)Cc2ccccc2)CC1,3.4,0.9,-3.2,0.0,i,0.0
CCCC(=O)NC(c1ccc(OC)cc1)c1ccc2cccnc2c1O (stereo not given),-0.2,8.7*,-23.0,1.2,i,0.4
COc1cccc(-c2cc(C(=O)NN3CCOCC3)c3ccccc3n2)c1,/,2.6,-3.7,4.3,i,0.9
CC1C/C(=C/c2ccccn2)C(=O)/C(=C/c2ccccn2)C1 (stereo not given),23.3,39.0*,-38.5,2.2,i,0.1
O=C(O)c1ccc(C(=O)c2ccc3c(c2)C(=O)N(CCO)C3=O)cc1,-0.5,/,/,/,/,/
COc1ccc(CCNC(=O)c2cc(-c3ccccc3OC)on2)cc1OC,-1.1,2.2,-7.6,37.5,i,2.8
COc1ccc(NC(=O)N2CCN(C(=O)C(Cc3ccc(F)cc3)NC(C)=O)CC2)cc1 (stereo not given),-1.8,2.5,-1.2,1.5,i,0.4
COc1ccc(/C=N/NC(=O)c2ccccc2)cc1CN1CCN(c2ccc(F)cc2)CC1,0.5,2.7,2.7,2.0,i,6.5
COc1ccc(Cn2c(=O)[nH]c3cc(C(=O)NC4CCCC4)ccc3c2=O)cc1,-2.6,3.7,0.0,1.6,+,0.2
C=C(c1ccc(OC)cc1)c1ccc(OC)cc1,88.2*,6.0,-12.5,0.6,i,0.3
CC1(C)Cc2c(sc(NC(=O)c3ccccc3)c2C(=O)O)CO1,0.2,3.3,12.4,0.7,i,-0.2
O=C(NCc1ccncc1)c1cnccn1,/,2.7,4.1,5.3,i,1.0
